# Test system: MC38-hPD-L1 tumors
# Assay: MC38-hPD-L1 tumor model in humanized PD-1 mice
# Assay type: in vivo, mouse
# Details: 10 mg/kg i.p.; p<0.001
# Outline: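 Male C57BL/6N humanized PD-1 mice receive 1×10^6 MC38-hPD-L1 cells s.c. in the right flank. At day 12 (~60 mm3) they are randomized into 3 groups (N=6). Dosing is 10 mg/kg i.p. daily for 10 doses, or atezolizumab 10 mg/kg i.p. three times weekly, both over days 12–22. Tumour (X2Y0.5, caliper) and body weight are measured every 3 days. At day 30, tumours are enzymatically digested and analysed by flow cytometry.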
substance,measurement,value
atezolizumab: clinically relevant anti-PD-L1 antibody control in vivo,tumor growth inhibition,significant

# From publication PMC9310269 (Journal for Immunotherapy of Cancer, 2022)
